Article PMC7383501 (Diabetes, Obesity & Metabolism, 2020)

Columns and labels:
[1] = Repeated-dose study: serum pharmacokinetics of efpeglenatide; format: in vivo, human; conditions: mean (SD); for Accumulation ratio: AUC0–τ last dose / AUC0–τ first dose; for PTR (peak‐to‐trough ratio): Cmax/Cmin
How it was run: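 T2D patients on metformin received s.c. doses weekly (168 h interval, eight injections) or monthly (672 h interval, three injections). PK set, grouped by the most recent treatment received. Accumulation ratio was AUC0–τ of the last dose over AUC0–τ of the first dose. Peak-to-trough ratio was Cmax/Cmin. t1/2 was the terminal elimination half-life.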

GLP‐1 receptor [2] = conditions: in vitro; compared with other GLP‐1RAs; cited from earlier work
GLP‐1 receptor [3] = conditions: in vitro; compared with other GLP‐1RAs; cited from earlier work; remark: listed apart in the source
[4] = system: anti-efpeglenatide antibodies; assay: Repeated-dose study: immunogenicity, bridging ELISA; format: in vivo, human; conditions: the four patients with antibodies at baseline
How it was run: (§1)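 Adults aged 18–65 with T2D on stable metformin for ≥3 months, HbA1c 7–10%. Randomized 3:1 to s.c. test compound or placebo with no titration, in six cohorts of 12. Doses were 1, 2 or 4 mg weekly for 8 weeks, or 8, 12 or 16 mg monthly for 9 weeks; follow-up to week 13. Assessments covered AEs, vital signs, 12-lead ECG, clinical laboratory measures, immunogenicity and physical examination. Analysed in the safety set by treatment actually received.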

[5] = system: anti-efpeglenatide antibodies; assay: Single-dose study: immunogenicity, bridging ELISA; format: in vivo, human; conditions: serum, pre-dose, days 28 and 49, follow-up
How it was run: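 First-in-patient dose escalation in eight cohorts of six T2D patients: single s.c. injection of 2–100 μg/kg test compound or placebo (5:1). Patients were 18–75 years, BMI 25–40 kg/m², HbA1c 6–10%, with a 14-day washout of glucose-lowering drugs before dosing. Immunogenicity was a secondary objective.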

[6] = Single-dose study: serum pharmacokinetics of efpeglenatide; format: in vivo, human; conditions: T2D patients, serum ELISA; for tmax: median (min–max)
How it was run: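 Single s.c. dose (2–100 μg/kg) in T2D patients. Serum concentration–time data were used to derive tmax, terminal t1/2, observed Cmax, AUC(0–last) and AUC(0–inf). Values are geometric mean (%CV of arithmetic mean); tmax is median (min, max). Dose proportionality was explored on log-transformed Cmax and AUC. The PK set comprised dosed patients with sufficient concentration data.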

patients with T2D [7] = assay: Single-dose study: safety and tolerability; format: in vivo, human
How it was run: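 Single ascending s.c. doses of 2–100 μg/kg or placebo (5:1) were given to T2D patients after a 14-day washout of glucose-lowering drugs. Safety assessments covered AE recording, vital signs, 12-lead ECG, clinical laboratory measures and physical examination. The safety set included all patients receiving any study drug.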

patients with T2D [8] = assay: Repeated-dose study: safety and tolerability; format: in vivo, human
How it was run: as §1

patients with T2D [9] = assay: Repeated-dose study: pharmacodynamics/efficacy; format: in vivo, human
How it was run: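 Multiple-ascending-dose trial in adults with T2D on stable metformin: s.c. doses weekly (1, 2, 4 mg; 8 weeks) or monthly (8, 12, 16 mg; 9 weeks), placebo 3:1, no titration. Primary endpoint was HbA1c change from baseline to […]. Full analysis set by randomized treatment. LS means came from ANCOVA with cohort as main effect and baseline as covariate. Each dose was tested against placebo within its regimen, two-sided at 5%, unadjusted.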

patients with T2D [10] = assay: Single-dose study: pharmacodynamics; format: in vivo, human; conditions: single dose 2–8 μg/kg
How it was run: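 Pharmacodynamics were assessed from 24-hour glucose profiles, including fasting and postprandial plasma glucose, reported as absolute change from baseline. The PD set comprised all treated patients.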

[11] = single s.c. dose 2 μg/kg, geometric mean (%CV)
[12] = single s.c. dose 4 μg/kg, geometric mean (%CV)
[13] = single s.c. dose 8 μg/kg, geometric mean (%CV)
[14] = single s.c. dose 14 μg/kg, geometric mean (%CV)
[15] = single s.c. dose 20 μg/kg, geometric mean (%CV)
[16] = single s.c. dose 40 μg/kg, geometric mean (%CV)
[17] = single s.c. dose 60 μg/kg, geometric mean (%CV)
[18] = single s.c. dose 100 μg/kg, geometric mean (%CV)

efpeglenatide
Accumulation ratio ([1]; 1 mg once weekly s.c., τ 168 h): 3.49 (2.16)
PTR (peak‐to‐trough ratio) ([1]; 1 mg once weekly s.c.): 1.40 (0.49)
Accumulation ratio ([1]; 2 mg once weekly s.c., τ 168 h): 3.51 (0.68)
PTR (peak‐to‐trough ratio) ([1]; 2 mg once weekly s.c.): 1.42 (0.21)
Accumulation ratio ([1]; 4 mg once weekly s.c., τ 168 h): 3.71 (1.87)
PTR (peak‐to‐trough ratio) ([1]; 4 mg once weekly s.c.): 1.32 (0.12)
Accumulation ratio ([1]; 8 mg once monthly s.c., τ 672 h): 1.07 (0.10)
PTR (peak‐to‐trough ratio) ([1]; 8 mg once monthly s.c.): 10.35 (7.28)
PTR (peak‐to‐trough ratio) ([1]; 12 mg once monthly s.c.): 5.86 (1.10)
PTR (peak‐to‐trough ratio) ([1]; 16 mg once monthly s.c.): 12.94 (7.55)
receptor internalization (GLP‐1 receptor [2]): reduced receptor internalization
dissociation from the GLP‐1 receptor (GLP‐1 receptor [3]): faster dissociation
treatment‐emergent or treatment‐induced antibodies [4]: none
development of anti‐efpeglenatide antibodies [5]: No patient
AUC(0–last) [6, 11]: 2913 (19) ng h/mL
Cmax [6, 11]: 10.4 (11) ng/mL
tmax ([6]; single s.c. dose 2 μg/kg): 144.00 (72.06–216.76) h
AUC(0–inf) [6, 12]: 9060 (12) ng h/mL
AUC(0–last) [6, 12]: 7911 (12) ng h/mL
Cmax [6, 12]: 25.7 (16) ng/mL
t1/2 [6, 12]: 144 (10) h
tmax ([6]; single s.c. dose 4 μg/kg): 72.06 (72.00–216.80) h
Cmax [6, 13]: 45.1 (5) ng/mL
t1/2 [6, 13]: 147 (19) h
tmax ([6]; single s.c. dose 8 μg/kg): 72.06 (72.00–144.00) h
Cmax [6, 14]: 80.3 (28) ng/mL
t1/2 [6, 14]: 135 (8) h
tmax ([6]; single s.c. dose 14 μg/kg): 144.00 (72.00–216.76) h
Cmax [6, 15]: 102 (6) ng/mL
t1/2 [6, 15]: 147 (6) h
tmax ([6]; single s.c. dose 20 μg/kg): 144.00 (72.00–216.78) h
Cmax [6, 16]: 202 (14) ng/mL
t1/2 [6, 16]: 141 (10) h
tmax ([6]; single s.c. dose 40 μg/kg): 144.00 (72.00–216.78) h
Cmax [6, 17]: 349 (13) ng/mL
t1/2 [6, 17]: 154 (9) h
tmax ([6]; single s.c. dose 60 μg/kg): 72.00 (72.00–144.00) h
Cmax [6, 18]: 643 (12) ng/mL
t1/2 [6, 18]: 180 (12) h
tmax ([6]; single s.c. dose 100 μg/kg): 72.00 (72.00–216.90) h
deaths or serious AEs (patients with T2D [7]): no deaths or serious AEs
arrhythmia or ECG changes due to QTc prolongation or conduction disorders (patients with T2D [7]; 12‐lead ECG): no signs of arrhythmia or ECG changes
hypoglycaemia or pancreatitis reported as AEs (patients with T2D [7]; any treatment group): No incidences
dose-escalation stopping criteria (patients with T2D [8]; 16 mg once monthly cohort, more than three patients with moderate vomiting): reached the predefined stopping criteria for dose escalation
pancreatic injury (patients with T2D [8]; any patient receiving efpeglenatide, repeated-dose study): no cases of pancreatic injury
haematological, serum chemistry or urine analysis variables (patients with T2D [8]; any treatment group, repeated-dose study): no significant change from baseline
LS mean change in HbA1c compared with placebo (patients with T2D [9]; 8 mg once monthly, day 57, P = 0.006): statistically significant LS mean decreases
LS mean change in HbA1c compared with placebo (patients with T2D [9]; 12 mg once monthly, day 57, P = 0.015): statistically significant LS mean decreases
LS mean change in HbA1c compared with placebo (patients with T2D [9]; 16 mg once monthly, day 57): not statistically significant
LS mean change in HbA1c compared with placebo (patients with T2D [9]; all once‐monthly dose groups (8, 12, 16 mg), day 29, P ≤0.047 for all, ANCOVA): significant decreases
LS mean change in HbA1c compared with placebo (patients with T2D [9]; each once‐weekly dose group (1, 2, 4 mg), day 29, P ≤0.003 for all, ANCOVA): Significant decreases
LS mean change in HbA1c compared with placebo (patients with T2D [9]; each once‐weekly dose group (1, 2, 4 mg), day 57, P ≤0.021 for all, ANCOVA): Significant decreases
changes in PPG (patients with T2D [10]): No notable changes
reductions in FPG from baseline over 2 weeks (patients with T2D [10]; compared with the higher doses, data not shown): smaller than those observed for the higher doses
